High-throughput results (PubChem)
Gli-Sufu block – blocks Gli-Sufu signaling in a luciferase reporter. 0.74% of 340,000 active. inhibition, % at 5 µM. Sufu-KO-LIGHT fibroblasts, Gli luciferase reporter luminescence. AID 588413;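 active = inhibition above about 55%, limit read from the data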;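 note: 0% = DMSO-treated cells and 100% = wells with medium but no cells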
iPSC survival up – hiPSC single-cell survival enhancement | survival enhancement, % at 20 µM | ATPlite luminescence; 100% = ROCK inhibitor wells, 0% = DMSO | AID 602274 | 0.044% of 360,000 active; in the data active = survival enhancement above about 18%;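 note: cells exposed to compounds for 16 hours before the ATP read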
Jurkat NFkB inh – inhibitors of the PMA/ionomycin-induced NF-kB reporter in Jurkat cells; 0.53% of 330,000 active; PMA/ionomycin-induced NF-kB luciferase reporter, luminescence; inhibition, % at 4 µM; in the data active = inhibition above about 50%
H9c2 TAG inh – inhibitors of triacylglycerol accumulation; 0.66% of 230,000 active; inhibition, % at 12.5 µM; H9c2 cells, Nile Red lipid (TAG) fluorescence; cells loaded with 200 µM oleic acid;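 active = pattern-corrected inhibition of lipid staining of at least 50% with the nuclear-stain viability signal not falling by more than 50%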;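 note: 0% = DMSO wells and 100% = triacsin C control wells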
Hep lipid drop – modulators of hepatic lipid droplet formation; AML12 mouse hepatocytes, oleate lipid droplets, BODIPY imaging; inhibition, % at 6.5 µM; 0.4% of 240,000 active; AID 1656;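 active = lipid droplet intensity inhibited by at least 50%, with more than 500 cells counted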
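Assay system: AML12 mouse liver cells | Compound: 6.5 µM single-point dosing | Schedule: Overnight exposure | Technique: Fluorescence imaging, 20x objective, two fields per well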
697 NFkB inh – lowers PMA/ionomycin-induced NF-kB signal in 697 B cells; 697 B-cell NF-kB luciferase reporter, 16 h; inhibition, % at 4 µM; 0.33% of 330,000 active; AID 435022; in the data active = inhibition above about 35%
Lipid drop inh – confirmation of inhibitors of hepatic lipid droplet formation; AML12 mouse hepatocytes, BODIPY lipid droplet imaging; droplets induced with 100 µM oleic acid; shares compounds with Hep lipid drop; 65% of 870 active; AID 463183; inhibition, % at 5.2 µM;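 active = inhibition of lipid droplet metric at least 50%, with more than 300 cells in each of four replicates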;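 note: plate controls were DMSO with oleic acid for no effect and 5 µM Triacsin-C for full effect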
AML12 cytotox – counter-screen for cytotoxicity in AML12 mouse hepatocytes; shares compounds with Hep lipid drop; DAPI nuclear morphology cytotoxicity imaging; hits give high values; cells fed 100 µM oleate overnight; z-score at 5 µM; 3% of 870 active; AID 463200; in the data active = z-score above about 6.3;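 note: compound exposure lasted overnight at 37 °C before fixation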
AML12 tox conf – confirmation of cytotoxicity in AML12 mouse hepatocytes; shares compounds with Hep lipid drop; AML12 mouse hepatocyte viability, ATP luminescence; cells loaded with 100 µM oleic acid; cytotoxicity, % at 50 µM; 530 tested, under 10 active;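 active = cytotoxicity above 50% in each of four replicates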;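 note: compound exposure lasted overnight at 37 °C before the ATP read; 0% = DMSO-treated cells and 100% = wells with no cells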
Numbers without * were called inactive; . = not tested or not shown. Shown are actives, neighbours in structure and some others; about 1.8% of the full set was active somewhere.

SMILES	Gli-Sufu block	iPSC survival up	Jurkat NFkB inh	H9c2 TAG inh	Hep lipid drop	697 NFkB inh	Lipid drop inh	AML12 cytotox	AML12 tox conf
NC(=O)C1CCN(c2ccc3c(c2)S(=O)(=O)c2ccccc2C3=O)CC1	3	-1	-40	-11	.	-4	.	.	.
COc1ccccc1CNC(=O)CCS(=O)(=O)Cc1ccc(C)cc1	-9	0	1	.	-4	0	.	.	.
CC1=C(C(=O)NC2CCCc3c2cnn3-c2cccc(C)c2C)OCCO1 (stereo unspecified)	57*	-1	.	-3	63*	.	105*	-0.5	16
Cc1ccc2c(c1)S/C(=C\c1cccc[n+]1C)N2CCO	16	0	26	.	.	-16	.	.	.
COc1cc(N2CCCC2)c(OC)cc1/C=C(/C#N)c1ccc(F)cc1	-70	0	-4	-13	50*	5	41	0.66	.
CCOc1ccc(/C=N/Nc2ccccn2)cc1OC	-52	-1	-100	-13	1	-90	.	.	.
CCCCn1c(O)c(/C=C/C=C/C=Nc2ccccc2)sc1=S	1	1	-11	4	61*	-12	34	0.24	.
COc1ccc(NS(=O)(=O)c2ccc(NC(=S)NCC3CCCO3)cc2)cc1 (stereo unspecified)	5	0	0	21	84*	-15	100*	-0.39	19
CCCN1C(=O)/C(=C\C=C2\N(CC)c3ccccc3C2(C)C)SC1=S	36	-2	.	-251	111*	.	115*	0.19	8
Cc1cc(N2CCOCC2)n2nc(C(F)(F)F)c(-c3ccccc3)c2n1	6	0	.	.	37	.	.	.	.
O=C(COC(=O)CC1CC2CCC1C2)NCc1ccccc1 (stereo unspecified)	9	0	-5	8	.	-7	.	.	.
CCc1cc(SC#N)cc(CC)c1NC(=O)CCl	-8	-1	6	.	81*	-11	79*	1.8	9
COc1cc(NC(=O)c2ccco2)c(OC)cc1NC(=O)CCC(=O)Nc1cc(C)cc(C)c1	12	-1	-1	.	97*	-7	107*	-0.15	56*
O=C(NCc1nnnn1-c1ccc(F)cc1)c1ccc2c(c1)OCO2	.	-2	.	2	.	.	.	.	.
COc1ccc(C2CC(c3cccs3)=NN2C(=O)c2ccc(Br)o2)cc1 (stereo unspecified)	11	2	9	.	83*	20	93*	0.47	-11
O=C(NC1CCCCCC1)C1CC(=O)N(c2ccc(Cl)cc2)C1 (stereo unspecified)	-8	-1	13	.	14	12	.	.	.
COc1ccc2oc(=O)c(C(=O)Nc3cccc(C)c3)cc2c1	-66	0	-89	0	-2	-101	.	.	.
Cc1ccccc1C(=O)NCCCNC(=O)c1cnccn1	18	1	4	.	6	8	.	.	.
Cc1csc(NC(=O)c2cc3c(s2)CCCCC3)n1	-36	-3	-90	13	2	-70	.	.	.
CCOc1ccc(CCNC(=O)COC(=O)c2cccnc2OCC)cc1OCC	0	-1	9	.	98*	-53	105*	-0.53	9
N/C(Cc1ccc(Cl)cc1Cl)=N\OC(=O)c1ccc(Br)o1	-10	0	8	3	57*	24	2	-0.22	.
O=Cc1cc2cc3c(cc2nc1Cl)OCCO3	-9	.	-6	.	-3	-44	.	.	.
CCc1ccccc1NC(=O)C1=CC(c2cccs2)=NS(=O)(=O)N1C	-8	-1	6	39	72*	-16	105*	-0.14	18
CCOc1ccc(CCNC(=O)CCC(=O)N2CCSc3ccccc32)cc1OCC	0	0	20	.	91*	-5	110*	-0.67	18
